Activity calls are given as the source filed them. Where only a bound is given, the exact number is not on record here.

In assay [1] the target is Vascular endothelial growth factor receptor 2 (Homo sapiens) (UniProt P35968). Put plainly: Inhibition of recombinant His-tagged human KDR cytoplasmic domain (789 to 1356 residues) expressed in baculovirus expression system at 1 uM by FRET assay relative to control. The gist of the method: (§1)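 Single-point screen at 1 μM compound in a 220-kinase panel run by Life Technologies (SelectScreen). Z′-LYTE format: phosphorylation of a labeled peptide substrate read by FRET. Values are reported as percent inhibition.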

Assay [2] deals with Serine/threonine-protein kinase MARK1 (Homo sapiens) (UniProt Q9P0L2). The experiment in a line: Inhibition of recombinant full Length GST-tagged human MARK1 expressed in baculovirus expression system at 1 uM by FRET assay relative to control. The gist of the method: (§2)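 Single-concentration screen at 1 μM in Life Technologies SelectScreen, across a 220-kinase panel. Z′-LYTE format measures phosphorylation of a labeled peptide by FRET. Results are reported as percent inhibition.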

Assay [3] addresses Opioid receptors; mu/kappa/delta (Homo sapiens) (UniProt P41145+P41143+P35372). The experiment in a line: Binding affinity to opiod receptor (unknown origin) receptor at 10 uM relative to control. It counts as protein assay. The gist of the method: (§3)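 Broad radioligand-binding and enzyme screening panel covering 42 targets (biogenic amine and neuropeptide receptors, ion channels, neurotransmitter transporters, acetylcholinesterase). Single test concentration of 10 μM. Results expressed as binding relative to control, with a hit defined as >50% of control.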

Assay [4] relates to Mus musculus. The experiment in a line: In-vivo inhibition of DLK in PS2APP mouse model assessed as reduction in phosphorylated c-jun level in cortical lysate at 50 mg/kg, po administered as single dose after 6 hrs by Western blot analysis. The class given is functional, organism-based. On the technique in general: A western blot detects proteins with antibodies after separation by electrophoresis.

In assay [5] the target is Protein-tyrosine kinase 6 (Homo sapiens) (UniProt Q13882). The experiment in a line: Inhibition of recombinant full length His-tagged human Brk cytoplasmic domain expressed in baculovirus expression system at 1 uM by FRET assay relative to control.
Assay [6] concerns Mus musculus. Put plainly: Down regulation of phosphorylated JNK level in cortical lysate of PS2APP mouse model at 15 to 50 mg/kg, po administered as single dose after 6 hrs by Western blot analysis. It counts as functional, organism-based.
The target in assay [7] is Tyrosine-protein kinase Fes/Fps (Homo sapiens) (UniProt P07332). Put plainly: Inhibition of recombinant full length His-tagged human FES cytoplasmic domain expressed in baculovirus expression system at 1 uM by FRET assay relative to control.
In assay [8] the target is Serine/threonine-protein kinase Chk2 (Homo sapiens) (UniProt O96017). Put plainly: Inhibition of recombinant full length His-tagged human CHK2 expressed in baculovirus expression system at 1 uM by FRET assay relative to control.
Assay [9] deals with Mus musculus. The experiment in a line: In-vivo inhibition of DLK in PS2APP mouse model assessed as reduction in phosphorylated c-jun level in cortical lysate at 15 mg/kg, po administered as single dose after 6 hrs by Western blot analysis relative to control. The class given is functional. The gist of the method: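 Homozygous PS2APP mice aged 9–10 months got one oral dose of 15 mg/kg as an MCT suspension, or vehicle; n = 7–8 per group. At 6 h: terminal plasma by cardiac puncture under deep anaesthesia, then PBS perfusion. Left cortex frozen at −80 °C and homogenised in 10 volumes RIPA. p-c-Jun read by Western blot with a GAPDH control, compared with vehicle (Dunnett's test).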

Assay [10] deals with Ephrin type-A receptor 3 (Homo sapiens) (UniProt P29320). The experiment in a line: Inhibition of recombinant His-tagged human EphA3 cytoplasmic domain expressed in baculovirus expression system at 1 uM by FRET assay relative to control. In short, it runs like this:
as §1

For assay [11], the target named is Mitogen-activated protein kinase kinase kinase 11 (Homo sapiens, UniProt Q16584). Put plainly: Inhibition of recombinant human full length GST-tagged MLK3 expressed in baculovirus expression system by FRET assay.
Assay [12] deals with Mitogen-activated protein kinase kinase kinase 5 (Homo sapiens) (UniProt Q99683). Put plainly: Inhibition of recombinant full length GST-tagged human ASK1 expressed in baculovirus expression system at 1 uM by FRET assay relative to control. In short, it runs like this:
as §2

For assay [13], the target named is Neuronal acetylcholine receptor; alpha4/beta2 (Homo sapiens) (UniProt P17787+P43681). The experiment in a line: Binding affinity to alpha4beta2 nAChR (unknown origin) receptor at 10 uM relative to control. It counts as protein-complex assay. The gist of the method:
as §3

Assay [14] is filed under the species Homo sapiens. Put plainly: Binding affinity to KATP (unknown origin) receptor at 10 uM relative to control. The gist of the method:
as §3

Assay [15] has as its target STE20-like serine/threonine-protein kinase (Homo sapiens) (UniProt Q9H2G2). Put plainly: Inhibition of recombinant full length GST-tagged human SLK expressed in baculovirus expression system at 1 uM by FRET assay relative to control. In short, it runs like this: as §2
The target of assay [16] is SRSF protein kinase 1 (Homo sapiens) (UniProt Q96SB4). The experiment in a line: Inhibition of recombinant full length His-tagged human SRPK1 expressed in baculovirus expression system at 1 uM by FRET assay relative to control.
In assay [17] the target is Dual specificity tyrosine-phosphorylation-regulated kinase 4 (Homo sapiens) (UniProt Q9NR20). Put plainly: Inhibition of full length recombinant GST-tagged human DYRK4 expressed in baculovirus expression system at 1 uM by FRET assay relative to control.
Assay [18] deals with Casein kinase I isoform gamma-2 (Homo sapiens) (UniProt P78368). The experiment in a line: Inhibition of CK1gamma2 (unknown origin) at 1 uM by FRET assay relative to control.
Assay [19] concerns the target Myotonin-protein kinase (Homo sapiens, UniProt Q09013). The experiment in a line: Inhibition of full length recombinant human DMPK expressed in baculovirus expression system by FRET assay.
The target of assay [20] is Ephrin type-A receptor 7 (Homo sapiens, UniProt Q15375). Put plainly: Inhibition of recombinant GST-tagged human EphA7 cytoplasmic domain expressed in baculovirus expression system by FRET assay.
For assay [21], the target named is Serine/threonine-protein kinase PAK 1 (Homo sapiens) (UniProt Q13153). The experiment in a line: Inhibition of recombinant full length GST-tagged human PAK1 expressed in baculovirus expression system at 1 uM by FRET assay relative to control.
Assay [22] addresses Calcium/calmodulin-dependent protein kinase type IV (Homo sapiens) (UniProt Q16566). The experiment in a line: Inhibition of recombinant full length GST-tagged human CamK4 expressed in Escherichia coli at 1 uM by FRET assay relative to control.

Chain of Opioid receptors; mu/kappa/delta (Homo sapiens) (P35372 whole entry, looked up): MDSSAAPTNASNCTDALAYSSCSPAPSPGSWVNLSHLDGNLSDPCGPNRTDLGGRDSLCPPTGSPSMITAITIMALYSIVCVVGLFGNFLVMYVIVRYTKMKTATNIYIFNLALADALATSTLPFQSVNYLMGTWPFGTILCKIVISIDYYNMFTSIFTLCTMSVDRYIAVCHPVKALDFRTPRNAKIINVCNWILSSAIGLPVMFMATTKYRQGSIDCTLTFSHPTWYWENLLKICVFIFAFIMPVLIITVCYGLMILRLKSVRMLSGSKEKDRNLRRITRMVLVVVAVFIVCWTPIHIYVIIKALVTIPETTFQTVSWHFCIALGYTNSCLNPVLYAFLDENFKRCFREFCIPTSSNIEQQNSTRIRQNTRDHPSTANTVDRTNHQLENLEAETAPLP
Chain of Opioid receptors; mu/kappa/delta (Homo sapiens) (P41143 whole entry, looked up): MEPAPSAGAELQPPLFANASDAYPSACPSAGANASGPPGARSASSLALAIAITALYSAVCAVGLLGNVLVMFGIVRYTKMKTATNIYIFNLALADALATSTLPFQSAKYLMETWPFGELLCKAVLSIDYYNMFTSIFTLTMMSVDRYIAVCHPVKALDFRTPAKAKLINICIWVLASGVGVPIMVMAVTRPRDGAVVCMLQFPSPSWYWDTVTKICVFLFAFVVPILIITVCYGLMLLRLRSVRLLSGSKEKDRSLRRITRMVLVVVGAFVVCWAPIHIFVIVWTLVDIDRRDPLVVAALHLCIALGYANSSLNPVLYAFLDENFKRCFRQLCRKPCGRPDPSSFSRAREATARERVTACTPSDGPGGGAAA
Chain of Opioid receptors; mu/kappa/delta (Homo sapiens) (P41145 whole entry, looked up): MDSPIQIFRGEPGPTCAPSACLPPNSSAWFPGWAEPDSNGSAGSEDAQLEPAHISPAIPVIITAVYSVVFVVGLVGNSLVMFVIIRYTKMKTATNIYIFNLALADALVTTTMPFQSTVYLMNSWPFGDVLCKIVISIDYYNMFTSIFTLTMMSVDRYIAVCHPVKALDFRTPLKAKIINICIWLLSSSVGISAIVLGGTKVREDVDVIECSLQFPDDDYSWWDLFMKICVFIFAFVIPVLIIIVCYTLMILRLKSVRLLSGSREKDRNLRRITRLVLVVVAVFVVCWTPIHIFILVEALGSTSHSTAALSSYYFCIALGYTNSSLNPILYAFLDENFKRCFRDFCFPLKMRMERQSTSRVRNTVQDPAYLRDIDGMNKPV
Chain of Mitogen-activated protein kinase kinase kinase 5 (Homo sapiens) (Q99683 whole entry): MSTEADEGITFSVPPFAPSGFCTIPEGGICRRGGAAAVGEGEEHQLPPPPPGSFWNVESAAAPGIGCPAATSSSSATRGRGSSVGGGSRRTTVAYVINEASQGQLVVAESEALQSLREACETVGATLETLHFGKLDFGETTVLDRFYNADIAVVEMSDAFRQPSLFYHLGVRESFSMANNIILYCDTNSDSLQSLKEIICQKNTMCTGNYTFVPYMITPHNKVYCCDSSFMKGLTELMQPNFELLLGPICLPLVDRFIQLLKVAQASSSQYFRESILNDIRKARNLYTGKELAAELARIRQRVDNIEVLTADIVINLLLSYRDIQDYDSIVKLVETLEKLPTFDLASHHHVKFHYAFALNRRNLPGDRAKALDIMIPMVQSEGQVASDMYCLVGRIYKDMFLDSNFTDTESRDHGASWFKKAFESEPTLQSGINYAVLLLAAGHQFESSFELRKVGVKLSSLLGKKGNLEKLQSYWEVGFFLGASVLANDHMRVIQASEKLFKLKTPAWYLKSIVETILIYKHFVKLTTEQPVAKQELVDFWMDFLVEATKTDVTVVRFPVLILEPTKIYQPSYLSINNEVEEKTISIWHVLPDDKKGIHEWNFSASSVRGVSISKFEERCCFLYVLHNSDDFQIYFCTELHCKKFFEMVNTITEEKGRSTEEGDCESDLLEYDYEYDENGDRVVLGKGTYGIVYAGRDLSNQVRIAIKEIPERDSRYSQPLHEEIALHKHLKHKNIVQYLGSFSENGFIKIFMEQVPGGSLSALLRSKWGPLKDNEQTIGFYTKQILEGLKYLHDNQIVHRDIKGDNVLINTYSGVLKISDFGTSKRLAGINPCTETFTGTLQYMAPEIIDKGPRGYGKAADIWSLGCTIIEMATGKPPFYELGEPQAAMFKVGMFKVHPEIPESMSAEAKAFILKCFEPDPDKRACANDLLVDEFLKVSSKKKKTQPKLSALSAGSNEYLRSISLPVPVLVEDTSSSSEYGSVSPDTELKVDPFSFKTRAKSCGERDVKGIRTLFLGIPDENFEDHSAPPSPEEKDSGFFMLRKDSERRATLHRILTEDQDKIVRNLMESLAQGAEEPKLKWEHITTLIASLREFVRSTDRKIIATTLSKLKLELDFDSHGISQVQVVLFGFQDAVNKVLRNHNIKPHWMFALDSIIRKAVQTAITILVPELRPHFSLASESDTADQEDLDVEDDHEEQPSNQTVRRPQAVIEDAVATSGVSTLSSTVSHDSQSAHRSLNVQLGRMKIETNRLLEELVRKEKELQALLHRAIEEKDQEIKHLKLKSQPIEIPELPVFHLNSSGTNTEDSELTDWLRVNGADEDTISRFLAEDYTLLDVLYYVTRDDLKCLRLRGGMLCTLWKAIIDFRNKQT
Chain of Tyrosine-protein kinase Fes/Fps (Homo sapiens) (P07332 whole entry, the tested form may be a part): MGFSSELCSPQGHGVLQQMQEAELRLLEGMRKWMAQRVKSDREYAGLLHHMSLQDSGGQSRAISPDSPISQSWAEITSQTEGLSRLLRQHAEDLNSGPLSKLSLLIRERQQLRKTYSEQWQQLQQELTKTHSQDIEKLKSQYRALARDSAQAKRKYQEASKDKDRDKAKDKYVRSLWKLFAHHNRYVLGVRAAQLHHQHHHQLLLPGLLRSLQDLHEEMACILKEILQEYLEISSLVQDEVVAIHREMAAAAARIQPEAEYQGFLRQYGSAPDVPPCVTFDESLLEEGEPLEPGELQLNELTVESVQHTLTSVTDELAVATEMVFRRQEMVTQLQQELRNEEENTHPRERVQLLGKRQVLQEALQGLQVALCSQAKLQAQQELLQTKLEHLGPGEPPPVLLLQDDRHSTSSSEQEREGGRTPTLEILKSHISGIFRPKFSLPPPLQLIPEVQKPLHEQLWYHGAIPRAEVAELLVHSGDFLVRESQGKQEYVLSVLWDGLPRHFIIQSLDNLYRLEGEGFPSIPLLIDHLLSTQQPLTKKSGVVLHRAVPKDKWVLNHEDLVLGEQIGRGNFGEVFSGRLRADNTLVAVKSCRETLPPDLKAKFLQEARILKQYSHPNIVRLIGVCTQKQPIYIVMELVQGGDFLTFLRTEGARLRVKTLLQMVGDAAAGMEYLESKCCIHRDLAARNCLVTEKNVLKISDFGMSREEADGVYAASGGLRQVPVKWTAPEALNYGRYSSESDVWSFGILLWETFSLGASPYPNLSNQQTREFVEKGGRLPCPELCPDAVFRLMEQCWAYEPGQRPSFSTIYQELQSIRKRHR
Chain of Vascular endothelial growth factor receptor 2 (Homo sapiens) (P35968 whole entry, the tested form may be a part): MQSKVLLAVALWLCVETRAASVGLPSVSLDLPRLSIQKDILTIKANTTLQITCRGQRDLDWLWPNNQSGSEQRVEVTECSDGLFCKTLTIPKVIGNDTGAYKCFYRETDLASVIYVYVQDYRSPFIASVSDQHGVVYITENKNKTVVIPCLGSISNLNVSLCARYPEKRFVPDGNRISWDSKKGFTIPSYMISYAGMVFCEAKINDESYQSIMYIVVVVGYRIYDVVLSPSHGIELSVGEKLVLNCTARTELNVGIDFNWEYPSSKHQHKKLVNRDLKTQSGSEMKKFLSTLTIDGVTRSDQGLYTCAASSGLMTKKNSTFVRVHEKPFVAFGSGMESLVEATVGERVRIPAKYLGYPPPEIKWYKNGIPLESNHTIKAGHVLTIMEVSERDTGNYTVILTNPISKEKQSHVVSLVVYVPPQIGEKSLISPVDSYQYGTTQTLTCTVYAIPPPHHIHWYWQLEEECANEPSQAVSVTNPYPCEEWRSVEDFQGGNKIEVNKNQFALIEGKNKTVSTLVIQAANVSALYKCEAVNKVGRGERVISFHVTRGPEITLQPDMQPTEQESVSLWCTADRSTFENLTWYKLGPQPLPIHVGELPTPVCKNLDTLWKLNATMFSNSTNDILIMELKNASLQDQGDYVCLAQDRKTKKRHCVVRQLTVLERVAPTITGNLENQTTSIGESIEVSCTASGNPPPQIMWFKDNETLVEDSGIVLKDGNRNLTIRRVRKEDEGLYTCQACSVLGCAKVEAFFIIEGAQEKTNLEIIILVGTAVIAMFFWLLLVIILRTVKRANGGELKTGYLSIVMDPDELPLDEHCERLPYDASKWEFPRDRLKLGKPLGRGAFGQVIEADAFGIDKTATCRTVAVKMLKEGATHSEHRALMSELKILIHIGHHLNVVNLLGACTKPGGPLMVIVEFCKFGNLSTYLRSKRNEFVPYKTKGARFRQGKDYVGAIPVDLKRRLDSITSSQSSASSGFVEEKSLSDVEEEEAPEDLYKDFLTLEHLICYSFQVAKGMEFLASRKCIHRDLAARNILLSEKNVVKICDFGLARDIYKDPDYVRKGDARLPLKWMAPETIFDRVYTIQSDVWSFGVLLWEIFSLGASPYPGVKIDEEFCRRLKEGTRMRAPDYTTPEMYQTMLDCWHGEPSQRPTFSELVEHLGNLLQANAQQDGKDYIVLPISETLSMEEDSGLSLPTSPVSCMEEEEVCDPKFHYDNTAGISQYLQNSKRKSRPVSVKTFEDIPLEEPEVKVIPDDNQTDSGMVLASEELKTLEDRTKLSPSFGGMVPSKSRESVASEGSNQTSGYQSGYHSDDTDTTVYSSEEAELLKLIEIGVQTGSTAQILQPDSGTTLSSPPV

In the case of `CC(C)n1nc(-c2cnc(N)c(OC(F)(F)F)c2)cc1[C@H]1[C@@H]2CN(C3COC3)C[C@@H]21`, the inhibition was found to be 10.6% in [1]; 11.4% in assay [2]; 7.8% in [5]; 17.1% in assay [7]; 12.8% in assay [8]; 10.2% in [10]. The inhibition is -5.3% in assay [12], 4.9% in assay [15], 1% in [16] and -1.4% in assay [17]. For the same compound, the Activity in assay [3], in assay [13] and in assay [14] was > 50% throughout. The inhibition result in assay [4] is “Active”. In addition, the result in assay [6] was Active. Moreover, the inhibition in vivo at 15 mg/kg in assay [9] stood at 42%. Besides, the IC50 in [11] is > 10000 nM.
For `Nc1ncc(-c2cc([C@H]3[C@@H]4CN(C5COC5)C[C@@H]43)n(CC3CC3)n2)cc1C(F)(F)F`, the inhibition came out at 7.1% in assay [18]; 35% in assay [1]; 12.1% in assay [2]; 5.8% in assay [5]; 21.1% in assay [7]; 0.7% in assay [21]. Also, the inhibition in [8] is 16.3%; in assay [22], 12.4%; in [10], 22.9%; in assay [12], 3.1%; in [15], 4.8%; in assay [16] it was -1.7%. Also, the inhibition in assay [17] is -1.6%. The figures for the IC50 in [19], in assay [20] and in assay [11] were 1380 nM, 665 nM and > 10000 nM, respectively. For the same compound, the Activity in assay [3], in [13] and in assay [14] was > 50% each time.

The inhibition is the drop in the measured response relative to a control, in per cent. One may read the inhibition in vivo as the change of the read-out against control, counted positive when it falls. Usually IC50 stands for the concentration at which inhibition is half-maximal.

Values taken from ChEMBL document CHEMBL4118097, “Selective Inhibitors of Dual Leucine Zipper Kinase (DLK, MAP3K12) with Activity in a Model of Alzheimer's Disease” (J Med Chem, 2017).
